Assay results reported in ChEMBL document CHEMBL3352233, “N-[6-(4-butanoyl-5-methyl-1H-pyrazol-1-yl)pyridazin-3-yl]-5-chloro-1-[2-(4-methylpiperazin-1-yl)-2-oxoethyl]-1H-indole-3-carboxamide (SAR216471), a novel intravenous and oral, reversible, and directly acting P2Y12 antagonist” (J Med Chem, 2014).
Activity calls are given as the source filed them. The rule behind the calls is not given here.

Legend:
[1] = (§1) Metabolic stability in human liver microsomes assessed as compound metabolism after 20 mins incubation in presence of 1 mM NADPH; type: ADME; conditions: liver microsomes, read-out: Drug metabolism
Outline: (§2)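 Hepatic microsomal fractions are incubated with compound for 20 min with 1 mM NADPH. Result is reported as % metabolized, i.e. 100 minus % unchanged compound.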

[2] = (§3) Metabolic stability in rat liver microsomes assessed as compound metabolism after 20 mins incubation in presence of 1 mM NADPH; type: ADME; conditions: liver microsomes, read-out: Drug metabolism; outline: as §2
[3] = tested on: Rattus norvegicus; assay: Ex vivo inhibition of platelet aggregation in Sprague-Dawley rat at 10 mg/kg, po after 2 hrs; type: functional; conditions: for inhibition in vivo at 10 mg/kg: Rattus norvegicus, Sprague-Dawley, po, 2 h; for inhibition (INH): 10 mg/kg
Outline: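 Male Sprague−Dawley rats (250−300 g), 6 per batch, are dosed by stomach tube at 10 mL/kg of a 1 mg/mL solution in 5% glucose water containing 5% Cremophor and 3% glycofurol. At 2 h, aortic blood is drawn into 3.8% citrate (1:9) under pentobarbital. PRP is prepared at 300g for 5 min. ADP aggregation is read as the 6-min absorbance AUC and expressed as % inhibition.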

[4] = Solubility in water at pH 4.9; type: physicochemical
[5] = molecular target: P2Y purinoceptor 12 (Homo sapiens, UniProt Q9H244); assay: Displacement of [33P]2MeS-ADP from P2Y12 receptor (unknown origin) transfected in CHO cells after 30 mins by scintillation counting analysis; type: cell-based
Outline: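 P2Y12-expressing CHO cells (35 × 10³/sample) in PBS with 1 mM EDTA and 0.2% BSA are exposed to compound for 30 min. [³³P]2-MeS-ADP (0.16 nM) is then added for 15 min at 20 °C, in triplicate. Filtration separates free from bound ligand, followed by scintillation counting. Nonspecific binding uses 1 mM unlabeled ADP. IC50 comes from a four-parameter logistic fit with asymptotes fixed at 0 and 100. n = 2.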

[6] = Permeability across human Caco2 cells; type: ADME, cell-based; conditions: for Papp: Caco-2, read-out: permeability; for permeability: Caco-2
Outline: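 Permeation is measured across a Caco2 cell monolayer and reported in 10⁻⁷ cm·s⁻¹.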

[7] = tested on: Rattus norvegicus; assay: Ex vivo inhibition of platelet aggregation in po dosed Sprague-Dawley rat after 2 hrs; type: functional
Outline: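 Oral gavage in male Sprague−Dawley rats (250−300 g, 6 per batch), vehicle 5% glucose water with 5% Cremophor and 3% glycofurol. Blood is collected 2 h after dosing from the abdominal aorta into 3.8% citrate under pentobarbital. PRP is prepared at 300g for 5 min. ADP-induced aggregation is quantified as the 6-min absorbance AUC, given as % inhibition.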

[8] = tested on: Rattus norvegicus; assay: Ex vivo inhibition of platelet aggregation in Sprague-Dawley rat at 10 mg/kg, po after 6 hrs; type: functional; conditions: for inhibition in vivo at 10 mg/kg: Rattus norvegicus, Sprague-Dawley, po, 6 h; for inhibition (INH): 10 mg/kg
Outline: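 Time-course study in Sprague−Dawley rats after a 10 mg/kg oral dose in glucose/Cremophor/glycofurol vehicle. Aortic citrated blood is sampled at intervals over the hours after dosing. PRP is prepared at 300g for 5 min. ADP-induced aggregation is measured as the 6-min absorbance AUC and reported as % inhibition.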

[9] = tested on: Salmonella typhimurium; assay: Mutagenicity in Salmonella typhimurium by Ames II test in presence of liver S9 fraction; type: toxicity, organism-based; conditions: salmonella enterica subsp. enterica serovar typhimurium
[10] = tested on: Salmonella typhimurium; assay: Mutagenicity in Salmonella typhimurium by Ames II test in absence of liver S9 fraction; type: toxicity, organism-based; conditions: salmonella enterica subsp. enterica serovar typhimurium
[11] = Solubility in water at final pH; type: physicochemical
[12] = Metabolic stability in mouse liver microsomes assessed as compound metabolism after 20 mins incubation in presence of 1 mM NADPH; type: ADME; conditions: read-out: Drug metabolism
Outline: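 Compound incubated with mouse hepatic microsomal fractions for 20 min with 1 mM NADPH. Read-out is % metabolism, meaning 100 minus % unchanged compound.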

[13] = tested on: Hepatocyte; assay: Intrinsic metabolic clearance in human hepatocytes measured per 10^6 cells after 24 hrs; type: ADME, cell-based
Outline: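 Human hepatocytes incubated with compound for 24 h to measure in vitro metabolism. Clearance reported in mL·h⁻¹·(10⁶ hepatocytes)⁻¹.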

[14] = tested on: Hepatocyte; assay: Intrinsic metabolic clearance in human hepatocytes measured assessed as CYP3A4 contribution per 10^6 cells after 24 hrs; type: ADME, cell-based
[15] = tested on: Rattus norvegicus; assay: Ex vivo inhibition of platelet aggregation in Sprague-Dawley rat at 1 mg/kg, iv after 30 mins; type: functional; conditions: 0.5 h
Outline: (§4)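 Male Sprague−Dawley rats (250−300 g) receive compound iv. At 30 min, under pentobarbital anesthesia, blood is taken from the abdominal aorta into 3.8% citrate (1:9). PRP is prepared at 300g for 5 min. ADP-induced aggregation is measured, using the area under the absorbance curve over 6 min, and expressed as % inhibition.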

[16] = tested on: Rattus norvegicus; assay: Ex vivo inhibition of platelet aggregation in Sprague-Dawley rat at 3 mg/kg, iv after 30 mins; type: functional; conditions: 0.5 h; outline: as §4
[17] = tested on: Rattus norvegicus; assay: Ex vivo inhibition of platelet aggregation in Sprague-Dawley rat at 10 mg/kg, iv after 30 mins; type: functional; conditions: 0.5 h; outline: as §4
[18] = tested on: Liver microsome; assay: as §1; type: ADME; conditions: microsomes, 20 min; outline: as §2
[19] = tested on: Liver microsome; assay: as §3; type: ADME; conditions: microsomes, 20 min; outline: as §2

Sequence of P2Y purinoceptor 12 (Q9H244 whole entry): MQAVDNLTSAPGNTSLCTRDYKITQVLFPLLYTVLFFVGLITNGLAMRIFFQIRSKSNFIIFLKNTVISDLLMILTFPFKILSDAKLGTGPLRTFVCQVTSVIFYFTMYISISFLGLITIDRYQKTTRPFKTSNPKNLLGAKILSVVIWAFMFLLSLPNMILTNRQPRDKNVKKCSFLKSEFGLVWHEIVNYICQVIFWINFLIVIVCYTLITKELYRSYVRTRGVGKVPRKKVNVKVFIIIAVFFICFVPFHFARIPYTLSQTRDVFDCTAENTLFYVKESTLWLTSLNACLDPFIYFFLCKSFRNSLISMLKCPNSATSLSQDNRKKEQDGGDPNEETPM

metabolised at 20 min [1] [%]	metabolised at 20 min [2] [%]	IC50 [5] [µM]	Papp [6] [×10⁻⁶ cm/s]	Compound	Activity [9]	Activity [10]	further results
39	41	0.031	4	CCCC(=O)c1cnn(-c2ccc(NC(=O)c3cn(CC(=O)N4CCN(C)CC4)c4ccc(C)cc34)cc2)c1C.Cl			inhibition in vivo at 10 mg/kg [3]: 33%; solubility [4]: 760 µg/mL
				COC(=O)[C@H](c1ccccc1Cl)N1CCc2sccc2C1 [CLOPIDOGREL]			ED50 [7]: 2.6 mg/kg
				CCCC(=O)c1cnn(-c2ccc(NC(=O)c3cn(CC(=O)N4CCN5CCN(C)C(=O)C5C4)c4ccc(Cl)cc34)cc2)c1C (single isomer, unassigned; 103) [listing 1 of 2 here]			inhibition [8]: inactive
				CCCC(=O)c1cnn(-c2cnc(N)cn2)c1C	Non-toxic	Non-toxic	
59	64	0.031	18.6	CCCC(=O)c1cnn(-c2ccc(NC(=O)c3cn(CC(=O)N(C)C)c4cc(C)c(C)cc34)cc2)c1C			solubility [11]: < 10 µg/mL
				CCCC(=O)c1cnn(-c2ccc(N)c(C(=O)N(C)C)c2)c1C	Toxic	Non-toxic	
				CCCC(=O)c1cnn(-c2cnc(N)s2)c1C	Toxic	Non-toxic	
36	14	0.027	1.6	CCCC(=O)c1cnn(-c2ccc(NC(=O)c3cn(CC(=O)N4CCN(C)CC4)c4ccc(Cl)cc34)cc2)c1C			inhibition in vivo at 10 mg/kg [3]: 50%; inhibition in vivo at 10 mg/kg [8]: 51%; inhibition in vivo at 1 mg/kg [15]: 53%; inhibition in vivo at 3 mg/kg [16]: 70%; inhibition in vivo at 10 mg/kg [17]: 86%
				CCCC(=O)c1cnn(-c2ccc(N)c(C(=O)O)c2)c1C	Non-toxic	Non-toxic	
				CCCC(=O)c1cnn(-c2ccc(N)c(C#N)c2)c1C	Non-toxic	Non-toxic	
87	31	0.011	0.6	CCCC(=O)c1cnn(-c2ccc(NC(=O)c3cn(CC(=O)N4CCN(Cc5cc(C)on5)CC4)c4ccc(Cl)cc34)cc2)c1C			inhibition in vivo at 10 mg/kg [3]: 72%; inhibition in vivo at 10 mg/kg [8]: 60%
				CCCC(=O)c1cnn(-c2ccc3c(c2)OCCN3)c1C	Non-toxic	Non-toxic	
				CCCC(=O)c1cnn([C@H]2CC[C@H](N)CC2)c1C		Non-toxic	
61	18	0.048	3.3	CCCC(=O)c1cnn(-c2ccc(NC(=O)c3cn(CC(=O)N4CCN(C)CC4)c4ccc(Cl)cc34)c(C#N)c2)c1C			metabolised at 20 min [12]: 8%; CLH [13]: 0.143 mL/h; Activity [14]: 67%
20			7.5	CCCSc1nc(N[C@@H]2C[C@H]2c2ccc(F)c(F)c2)c2nnn([C@@H]3C[C@H](OCCO)[C@@H](O)[C@H]3O)c2n1 [TICAGRELOR]			ED50 [7]: 1.59 mg/kg
				CCCC(=O)c1cnn(-c2ccc(N)nc2)c1C	Non-toxic	Non-toxic	
				CCCC(=O)c1cnn(-c2ccc(N)c(C(N)=O)c2)c1C	Non-toxic	Non-toxic	
50	52	0.039	5.9	CCCC(=O)c1cnn(-c2ccc(NC(=O)c3cn(CC(=O)N4CCN(C)CC4)c4cc(C)c(C)cc34)cc2)c1C.Cl			inhibition in vivo at 10 mg/kg [3]: 37%
				CCCC(=O)c1cnn(-c2ccc(N)cn2)c1C	Toxic	Non-toxic	
				CCCC(=O)c1cnn(-c2ccc(N)nn2)c1C	Non-toxic	Non-toxic	
				CCCC(=O)c1cnn(C2CCN(N)CC2)c1C	Non-toxic	Non-toxic	
34	20	0.048	2.8	CCCC(=O)c1cnn(-c2ccc(NC(=O)c3cn(CC(=O)N4CCN(C)CC4)c4cc(C)c(Br)cc34)cc2)c1C			inhibition in vivo at 10 mg/kg [3]: 21%
				CCCC(=O)c1cnn(-c2ccc(N)cc2)c1C	Toxic	Non-toxic	
36	23	0.034	3.6	CCCC(=O)c1cnn(-c2ccc(NC(=O)c3cn(CC(=O)N4CCN(C)CC4)c4cc(C)c(Cl)cc34)cc2)c1C			inhibition in vivo at 10 mg/kg [3]: 31%
				CC(=O)Oc1cc2c(s1)CCN(C(C(=O)C1CC1)c1ccccc1F)C2 (centres undefined)			ED50 [7]: 0.46 mg/kg
				CCCC(=O)c1cnn(-c2ccc(O)cc2)c1C	Non-toxic	Non-toxic	

Compound	metabolised at 20 min [1] [%]	metabolised at 20 min [2] [%]	IC50 [5] [µM]	Papp [6] [×10⁻⁶ cm/s]	Activity [9]	Activity [10]	further results
CCCC(=O)c1cnn(-c2ccc(NC(=O)c3cn(CC(=O)N4CCN(CCOC)CC4)c4ccc(Cl)cc34)cc2)c1C	47	11	0.015	4.3			inhibition in vivo at 10 mg/kg [3]: 68%; inhibition in vivo at 10 mg/kg [8]: 65%
CCCC(=O)c1cnn([C@H]2CC[C@H](NC(=O)c3cn(CC(=O)N4CCN(C)CC4)c4ccc(Cl)cc34)CC2)c1C	73	32	0.04	0.1			metabolised at 20 min [12]: 11%; CLH [13]: 0.171 mL/h; Activity [14]: 64%
CCCC(=O)c1cnn(-c2ccc(NC(=O)c3cn(CC(=O)N4CCN5CCN(C)C(=O)C5C4)c4ccc(Cl)cc34)cc2)c1C (single isomer, unassigned; 104)			0.012				Drug metabolism [18]: 47%; Drug metabolism [19]: 7%; inhibition (INH) [8]: 61%; permeability [6]: 28 ×10⁻⁷ cm/s
CCCC(=O)c1cnn(-c2ccc(NC(=O)c3cn(CC(=O)N4CCN5CCN(C)C(=O)C5C4)c4ccc(Cl)cc34)cc2)c1C (racemic)	50		0.008	3.6			Drug metabolism [19]: 40%; inhibition (INH) [3]: 80%; inhibition (INH) [8]: 39%
CCCC(=O)c1cnn(-c2ccc(NC(=O)c3cn(CC(=O)N4CCN5CCN(C)C(=O)C5C4)c4ccc(Cl)cc34)cc2)c1C (single isomer, unassigned; 103) [listing 2 of 2 here]			0.007				Drug metabolism [18]: 52%; Drug metabolism [19]: 23%; inhibition (INH) [3]: 46%; permeability [6]: 32 ×10⁻⁷ cm/s
CCCC(=O)c1cnn(C2CCN(NC(=O)c3cn(CC(=O)N4CCN(C)CC4)c4ccc(Cl)cc34)CC2)c1C	59	13	0.007	0.1			metabolised at 20 min [12]: 3%; CLH [13]: 0.05 mL/h; Activity [14]: 35%; ED50 [7]: 0.95 mg/kg; inhibition [7]: Dose-dependent effect
